Active and inactive are the calls of the source. The rule behind the calls is not given here.
Key:
Serine protease hepsin [1] = biological target: Serine protease hepsin (Homo sapiens, UniProt P05981, D161E/R162K); assay: Inhibition of recombinant C-terminal His10-tagged human Hepsin (R45 to […] residues) D161E/ R162K double mutant expressed in mouse NS0 cells using Boc-QRR-AMC as substrate after 15 mins by automated fluorescence assay
How it was run: (§1)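 On-line assay integrated with the flow-synthesis platform: a 20 µL aliquot of each product solution captured automatically, HPLC-purified, then diluted and assayed.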

[2] = biological target: Urokinase-type plasminogen activator (Homo sapiens, UniProt P00749); assay: Inhibition of recombinant C-terminal His10-tagged human uPA (M1 to L431 residues) expressed in mouse NS0 cells using Z-GGR-AMC as substrate after 15 mins by automated fluorescence assay; how it was run: as §1
[3] = Chromatographic hydrophobicity index, log D of the compound at pH 7 by HPLC/UV analysis; type: physicochemical; conditions: buffer
Tryptase (Homo sapiens) = Tryptase (Homo sapiens) (UniProt Q9BZJ3+Q15661+Q9NRR2); assay: Inhibition of recombinant full length human tryptase usingZ-Gly-Pro-Arg-AMC as substrate at 10 uM after 60 mins by fluorescence spectrophotometric method relative to control; type: protein assay
How it was run: (§2)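 Panel of ten serine proteases; percent inhibition read at compound concentrations of 1 µM and 10 µM, each value the mean of 2 experiments.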

[4] = biological target: T1, Neutrophil elastase (Homo sapiens) (UniProt P08246); assay: Inhibition of human ELA2 using N-MeOSuc-Ala-Ala-Pro-Val-pNA as substrate at 10 uM after 60 mins by spectrophotometric method relative to control; how it was run: as §2
T1 sequence (whole entry): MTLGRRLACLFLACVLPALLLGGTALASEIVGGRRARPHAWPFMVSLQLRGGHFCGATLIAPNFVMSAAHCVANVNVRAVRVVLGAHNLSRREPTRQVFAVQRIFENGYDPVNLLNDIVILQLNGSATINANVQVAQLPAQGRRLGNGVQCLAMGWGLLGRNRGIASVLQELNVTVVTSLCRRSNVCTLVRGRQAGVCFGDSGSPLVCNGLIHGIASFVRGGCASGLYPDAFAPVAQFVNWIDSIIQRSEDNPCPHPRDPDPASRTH

Serine protease hepsin [5] = biological target: T2, Serine protease hepsin (Homo sapiens, UniProt P05981); assay: Inhibition of doxycycline induced hepsin-mediated conversion of Pro-HGF into active form in human MCF10A cells assessed as decrease in MET phosphorylation (Tyr1243/1245) at 1 to 10 uM preincubated for 30 mins followed by recombinant human pro-HGF addition measured after 30 mins by immunoblot method; type: cell-based
T2 sequence (P05981 1-162 limits assumed): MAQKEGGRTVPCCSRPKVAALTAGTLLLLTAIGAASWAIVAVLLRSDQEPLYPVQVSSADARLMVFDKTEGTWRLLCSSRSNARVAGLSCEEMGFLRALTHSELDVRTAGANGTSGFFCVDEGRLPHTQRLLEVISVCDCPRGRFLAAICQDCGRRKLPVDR
T2 sequence (P05981 163-417 limits assumed): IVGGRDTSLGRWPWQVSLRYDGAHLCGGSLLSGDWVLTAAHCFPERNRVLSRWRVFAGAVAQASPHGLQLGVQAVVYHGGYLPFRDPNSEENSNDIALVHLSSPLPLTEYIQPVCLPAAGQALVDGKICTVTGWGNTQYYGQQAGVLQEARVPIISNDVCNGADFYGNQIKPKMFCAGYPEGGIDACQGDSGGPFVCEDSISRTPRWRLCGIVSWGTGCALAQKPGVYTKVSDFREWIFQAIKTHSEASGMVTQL
How it was run: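 Dox-induced MCF10A-Indu20-hepsin cells given DMSO or inhibitor for 30 min, then 50 ng/mL recombinant human Pro-HGF; MET phosphorylation (Tyr1243/1245) detected by immunoblotting.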

Serine protease hepsin [6] = biological target: T2, Serine protease hepsin; assay: Inhibition of hepsin-mediated conversion of Pro-HGF into active form in human Hs578T cells assessed as decrease in MET phosphorylation at 1 uM preincubated for 30 mins followed by recombinant human pro-HGF addition measured after 30 mins by immunoblot method; type: cell-based
How it was run: (§3)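 Hs578T or HCC1937 breast cells incubated with DMSO or inhibitor, then 50 ng/mL recombinant human Pro-HGF added; MET pathway activation (phospho-MET) assessed by immunoblotting.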

Serine protease hepsin [7] = biological target: T2, Serine protease hepsin; assay: Inhibition of hepsin-mediated conversion of Pro-HGF into active form in human HCC1937 cells assessed as decrease in MET phosphorylation at 1 uM preincubated for 30 mins followed by recombinant human pro-HGF addition measured after 30 mins by immunoblot method; type: cell-based; how it was run: as §3
[8] = test system: Serine protease hepsin (Homo sapiens), P05981 [D161E,R162K]; assay: Inhibition of recombinant C-terminal His10-tagged human Hepsin (R45 to […] residues) D161E/ R162K double mutant expressed in mouse NS0 cells assessed as decrease in HGF alpha chain formation at 1 uM incubated for 30 mins in presence of recombinant human pro-HGF by immunoblot method; type: cell-based
Serine protease hepsin (Homo sapiens), P05981 [D161E,R162K], sequence (P05981 whole entry D161E/R162K): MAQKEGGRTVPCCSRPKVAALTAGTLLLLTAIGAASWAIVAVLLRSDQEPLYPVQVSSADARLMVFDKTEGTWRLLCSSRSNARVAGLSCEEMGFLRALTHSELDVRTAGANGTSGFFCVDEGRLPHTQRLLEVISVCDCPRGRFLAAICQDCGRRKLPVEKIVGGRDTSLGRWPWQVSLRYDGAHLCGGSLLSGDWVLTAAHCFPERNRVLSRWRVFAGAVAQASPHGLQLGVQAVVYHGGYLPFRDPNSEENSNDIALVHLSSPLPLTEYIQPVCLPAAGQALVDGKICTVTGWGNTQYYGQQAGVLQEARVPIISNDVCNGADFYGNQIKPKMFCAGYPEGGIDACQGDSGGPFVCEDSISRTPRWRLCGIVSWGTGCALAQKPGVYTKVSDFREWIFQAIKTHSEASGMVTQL
How it was run: (§4)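 Recombinant human Pro-HGF incubated with recombinant human hepsin plus inhibitor at 37°C for 30 min; processing analysed by immunoblot with an antibody recognizing Pro-HGF and the α and β chains.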

[9] = test system: Serine protease hepsin (Homo sapiens), P05981 [D161E,R162K]; assay: Inhibition of recombinant C-terminal His10-tagged human Hepsin (R45 to […] residues) D161E/ R162K double mutant expressed in mouse NS0 cells assessed as decrease in HGF beta chain formation at 1 uM incubated for 30 mins in presence of recombinant human pro-HGF by immunoblot method; type: cell-based; how it was run: as §4
Serine protease hepsin [10] = biological target: T2, Serine protease hepsin; assay: Inhibition of doxycycline induced hepsin-mediated loss of desmosomal junctions in human MCF10A cells at 1 to 10 uM preincubated for 30 mins followed by doxycycline addition measured after 6 hrs by desmoglein 2 staining-based confocal immunofluorescence microscopic analysis; type: cell-based
How it was run: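 MCF10A-Indu20-hepsin cells on coverslips pretreated 30 min with 1 or 10 µM compound or DMSO, then 100 ng/mL Dox for 6 h. Desmoglein 2 immunofluorescence: continuous pericellular staining scored positive, discontinuous or absent scored negative. Cells counted in 10 fields per treatment across three biological replicates; reported as percentages.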

Row | SMILES | IC50 (Serine protease hepsin [1]) [nM] | IC50 [2] [nM] | chromatographic logD [3] | inhibition (Tryptase (Homo sapiens)) [%] | inhibition [4] [%] | inhibition (Serine protease hepsin [5]) | inhibition (Serine protease hepsin [6]) | inhibition (Serine protease hepsin [7]) | inhibition [8] | inhibition [9] | inhibition (Serine protease hepsin [10])
1 | Cc1ccc(S(=O)(=O)N[C@@H](C(=O)Nc2ccc(C(=N)N)cc2)C2CCCCC2)cc1 | 33 | 4400 | 1.3 | 98 | < 10 | – | – | – | – | – | –
2 | Cc1ccc(S(=O)(=O)N[C@@H](C(=O)Nc2ccc(C(=N)N)cc2)c2ccccc2)cc1 | – | – | – | 80 | < 10 | Active | Active | Active | Active | Active | Active
3 | N=C(N)c1ccc(NC(=O)[C@H](NS(=O)(=O)c2ccc(F)cc2)C2CCCCC2)cc1 | 90 | > 14000 | – | 91 | < 10 | – | – | – | – | – | –

— ChEMBL document CHEMBL4118144, “Design, Synthesis, and Testing of Potent, Selective Hepsin Inhibitors via Application of an Automated Closed-Loop Optimization Platform” (J Med Chem, 2018)
